How the values were obtained:
[1] = biological target: T1, Farnesyl diphosphate synthase (Toxoplasma gondii, UniProt Q197X6); test: Inhibition of Toxoplasma gondii FPPS
T1 sequence (Q197X6 whole entry): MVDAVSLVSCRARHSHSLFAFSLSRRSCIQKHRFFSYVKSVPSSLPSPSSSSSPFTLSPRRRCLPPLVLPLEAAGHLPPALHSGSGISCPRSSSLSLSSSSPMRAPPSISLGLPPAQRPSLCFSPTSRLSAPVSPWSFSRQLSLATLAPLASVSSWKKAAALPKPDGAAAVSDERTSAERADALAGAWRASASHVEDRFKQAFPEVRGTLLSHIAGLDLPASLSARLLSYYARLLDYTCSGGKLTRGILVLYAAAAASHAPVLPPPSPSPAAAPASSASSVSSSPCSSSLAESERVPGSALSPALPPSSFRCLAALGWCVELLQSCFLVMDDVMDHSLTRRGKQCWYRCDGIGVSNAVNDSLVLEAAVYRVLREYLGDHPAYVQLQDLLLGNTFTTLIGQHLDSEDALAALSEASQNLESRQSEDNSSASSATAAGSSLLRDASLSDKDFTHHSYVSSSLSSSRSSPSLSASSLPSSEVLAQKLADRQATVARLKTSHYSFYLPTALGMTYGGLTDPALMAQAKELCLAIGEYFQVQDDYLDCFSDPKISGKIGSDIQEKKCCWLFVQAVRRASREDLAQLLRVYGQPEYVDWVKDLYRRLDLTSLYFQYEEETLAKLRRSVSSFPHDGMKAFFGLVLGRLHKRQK

[2] = test system: Toxoplasma gondii; test: Antimicrobial activity against Toxoplasma gondii tachyzoites expressing red fluorescence protein infected in hTerT cells measured daily by fluorescence assay; type: functional; details: read-out: ED50 (the source's name)
Summary of the method: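 Tachyzoites expressing red fluorescent protein, maintained in hTerT cells in DMEM-HG with 1% FBS, 2 mM glutamine, 1 mM pyruvate, 37 °C, 5% CO2. Confluent hTerT monolayers infected with 10^4 filtered, needle-passed tachyzoites/well. Drugs serially diluted in the same medium. Fluorescence read daily from the bottom (ex 510, em 540 nm).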

[3] = test system: Trypanosoma cruzi; test: Antimicrobial activity against Trypanosoma cruzi; type: functional; details: read-out: ED50 (the source's name)
[4] = test system: Trypanosoma cruzi; test: Ratio of compound activity to WC-9 activity for Trypanosoma cruzi amastigotes; type: functional
[5] = test system: Trypanosoma cruzi; test: Antimicrobial activity against Trypanosoma cruzi amastigotes; type: functional; details: read-out: ED50 (the source's name)
Summary of the method: (§1)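 Vero cells were gamma-irradiated (2,000 Rads), seeded at 3.4×10^4/well in RPMI with 10% FBS, and incubated overnight at 35 °C, 7% CO2. […] Compounds were given in serial dilutions (1.56–25 μM), each in quadruplicate, with benznidazole (0.39–6.25 μM) as reference. Fluorescence was read on day 3 post-infection, and IC50 was obtained by non-linear regression.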

[6] = test system: Trypanosoma cruzi; test: Antimicrobial activity against Trypanosoma cruzi CL amastigotes infected in african green monkey Vero cells measured on day 3 by fluorescence assay; type: functional; details: 72 h, read-out: ED50 (the source's name); summary of the method: as §1
[7] = test system: Toxoplasma gondii; test: Antimicrobial activity against Toxoplasma gondii tachyzoites expressing red fluorescence protein infected in hTerT cells at 10 uM measured daily by fluorescence assay; type: functional
[8] = test system: Trypanosoma cruzi; test: Antimicrobial activity against Trypanosoma cruzi CL amastigotes infected in african green monkey Vero cells at 10 uM measured on day 3 by fluorescence assay; type: functional; details: 72 h
Summary of the method: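 Vero host cells, gamma-irradiated (2,000 Rads), seeded at 3.4×10^4/well in RPMI with 10% FBS and incubated overnight at 35 °C, 7% CO2. […] Compounds were added in RPMI, in quadruplicate, with no-parasite background and no-drug controls. Fluorescence was read at day 3 post-infection.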

[9] = test system: Vero; test: Cytotoxicity against african green monkey Vero cells at 25 uM; type: cell-based; details: chlorocebus sabaeus
Summary of the method: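 Host-cell toxicity toward irradiated, T. cruzi-infected Vero cells was judged by visual inspection during the amastigote assay. Drugs went up to 25 μM in RPMI with 10% FBS at 35 °C, 7% CO2, over 3 days.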

[10] = Cytotoxicity against hTerT cells; type: cell-based; details: human
Summary of the method: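 Toxicity toward hTerT host cells was judged by visual inspection during the tachyzoite growth assay. Cells were in DMEM-HG with 1% FBS at 37 °C, 5% CO2.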

[11] = […]; set-up: species or system Trypanosoma cruzi
[12] = test system: Vero; test: Cytotoxicity against african green monkey Vero cells at 10 uM; type: cell-based; details: chlorocebus sabaeus

| Compound | IC50 [1] [nM] | EC50 [2] [nM] | EC50 [6] [nM] | Activity [9] | Activity [10] | IC50 [11] [nM] | further results |
| --- | --- | --- | --- | --- | --- | --- | --- |
| CCCCCCCCCC(F)(P(=O)(O)O)P(=O)(O)O | 60 |  |  |  |  |  |  |
| O=P(O)(O)C(O)(Cc1cccnc1)P(=O)(O)O [RISEDRONIC ACID] |  | 2400 |  |  |  |  |  |
| CCCCCCCCCCCCNCC(P(=O)(O)O)P(=O)(O)O |  |  |  |  |  |  | EC50 [3]: 670 nM |
| CCCCCCNCC(P(=O)(O)O)P(=O)(O)O |  |  |  |  |  |  | Ratio [4]: 15; EC50 [5]: 840 nM |
| O=C(Cn1ccnc1[N+](=O)[O-])NCc1ccccc1 [BENZNIDAZOLE] |  |  | 1440 |  |  |  | EC50 [3]: 2770 nM |
| CCCCCCCCCCNCC(O)(P(=O)(O)O)P(=O)(O)O | 125 |  |  | Non-toxic | Non-toxic | > 10000 | inhibition at 10 µM [7]: 14.9%; inhibition at 10 µM [8]: 42% |
| CCCCCCCCC(F)(P(=O)(O)O)P(=O)(O)O | 35 |  |  |  |  |  |  |
| CCCCCCCNCC(O)(P(=O)(O)O)P(=O)(O)O |  | ≥ 10000 | > 20000 | Non-toxic | Non-toxic | > 10000 |  |
| CCCCCCCCNCC(O)(P(=O)(O)O)P(=O)(O)O | 39 | 2000 |  | Non-toxic | Non-toxic | > 10000 | inhibition at 10 µM [8]: 46%; Activity [12]: Toxic |
| CCCCCNCC(O)(P(=O)(O)O)P(=O)(O)O | 67 | > 10000 | > 20000 | Non-toxic | Non-toxic | > 10000 |  |
| CCCCCCNCC(O)(P(=O)(O)O)P(=O)(O)O | 51 | 4680 | > 20000 | Non-toxic | Non-toxic | > 10000 |  |

Reference: ChEMBL document CHEMBL3098043, “New insights into molecular recognition of 1,1-bisphosphonic acids by farnesyl diphosphate synthase” (Bioorg Med Chem, 2014)
